Our source for the ILS, LD20 and Optimal dose values is ChEMBL document CHEMBL1124897, “(1-Pyrenylmethyl)amino alcohols, a new class of antitumor DNA intercalators. Discovery and initial amine side chain structure-activity studies” (1990).

Each structure is given as a SMILES string.

Common to all, as to assay type: functional, Mus musculus
Test [1] concerns P388. The test is described as follows: In vivo antitumor activity against murine lymphocytic leukemia P388 measured as percent increase in life span. A digest of the protocol:
(§1)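 Male CD2-F1 mice (20 ± 3 g) implanted ip with 1 × 10^6 viable P388 cells on day 0. Drug given ip as aqueous suspension or solution in 0.9% NaCl or 5% dextrose on days 1, 5 and 9, dosed per body weight in mg/kg. Several dose levels bracketing the LD20 were tested, six mice per dose. Deaths before the control median day of death were counted as drug toxicity.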

Test [2] relates to P388. Description: In vivo antitumor activity against murine lymphocytic leukemia P388 measured as lethal dose […]. The arrangement: unit: mg/kg. The method in brief: as §1
In test [3] the test system is P388. The test is described as follows: In vivo antitumor activity against murine lymphocytic leukemia P388 measured as optimal dose. A digest of the protocol:
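Male CD2-F1 mice (20 ± 3 g) implanted ip with 1 × 10^6 viable P388 cells on day 0. Compound given ip as aqueous suspension or solution in 0.9% NaCl or 5% dextrose on days 1, 5 and 9, dosed per mg/kg body weight. Several doses bracketing LD20 were tested, six mice per dose. %ILS was calculated from median day of death of treated versus control mice. Values are optimal from at least two experiments.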

As to `CC(C)C(CO)NCc1ccc2ccc3cccc4ccc1c2c34.Cl` (configuration not stated), in test [1], the increase in lifespan (ILS) (as a rule, the gain in survival time of treated over control animals, in per cent) amounted to 27%. In test [2], this molecule displayed an LD20 of 450. The same molecule gave an Optimal dose in test [3] of 200 mg/kg.
In test [1], `COCC(C)(CO)NCc1ccc2ccc3cccc4ccc1c2c34` (configuration not stated) displayed an ILS of 30%. Besides, in test [2], the LD20 came out at 135. In test [3], this molecule gave an Optimal dose of 180 mg/kg.
`CC(=O)OCC(COC(C)=O)(COC(C)=O)NCc1ccc2ccc3cccc4ccc1c2c34`: the ILS in test [1] is reported as 30%. This molecule gave an LD20 in test [2] of 500. In test [3], this molecule returned an Optimal dose of 315 mg/kg.
Regarding `Cl.OCC(O)C(CO)NCc1ccc2ccc3cccc4ccc1c2c34` (configuration not stated), in test [1], the ILS is listed as 25%. For the same molecule, the LD20 in test [2] came to 140. Further, the Optimal dose in test [3] was 125 mg/kg.
The corresponding values for `CC(C)C(CO)(CO)NCc1ccc2ccc3cccc4ccc1c2c34.Cl` are 55%, 300 and 450 mg/kg.
`Cl.OCC(CO)(CO)NCc1ccc2ccc3cccc4ccc1c2c34`: the ILS in test [1] is on record as 90%. Also, in test [2], the LD20 was 215. This molecule also returned an Optimal dose in test [3] of 198 mg/kg.
In the case of `CC(C)(CO)NCc1ccc2ccc3cccc4ccc1c2c34.Cl`, the ILS in test [1] was determined as 45%. Further, the LD20 in test [2] stood at 450. Besides, the Optimal dose in test [3] amounted to 250 mg/kg.
The corresponding values for `CCC(CO)NCc1ccc2ccc3cccc4ccc1c2c34.Cl` (configuration not stated) are 25%, 450 and 366 mg/kg.
In the same order, the values of `CC(CO)(CO)NCc1ccc2ccc3cccc4ccc1c2c34.Cl` are 125%, 300 and 300 mg/kg.
In the same order, the values of `OCC1OC(O)C(NCc2ccc3ccc4cccc5ccc2c3c45)C(O)C1O` (configuration not stated) are 20%, 400 and 450 mg/kg.
For the molecule `CCOCC(CO)(CO)NCc1ccc2ccc3cccc4ccc1c2c34.Cl`, the ILS in test [1] is 30%. Besides, in test [2], the LD20 is on record as 225. In addition, the Optimal dose in test [3] was found to be 168 mg/kg.
In the same order, the values of `CC(CO)NCc1ccc2ccc3cccc4ccc1c2c34.Cl` (configuration not stated) are 25%, 600 and 220 mg/kg.
In the same order, the values of `Cl.OCCNCc1ccc2ccc3cccc4ccc1c2c34` are 31%, 220 and 221 mg/kg.
Molecule `Cl.c1cc2ccc3ccc(CNCCCN4CCOCC4)c4ccc(c1)c2c34` registered an ILS in test [1] of 20%. For the same molecule, the LD20 in test [2] is given as 150. The molecule also showed an Optimal dose in test [3] of 150 mg/kg.
